Columns and labels:
Vasopressin V1a receptor [1] = biological target: T1, Vasopressin V1a receptor (Homo sapiens, UniProt P37288); experiment: Inhibition of human V1a receptor expressed in human 1321N1 cells assessed as decrease in Arg8-vasopressin-stimulated calcium flux at 10 uM by fluorometric calcium assay relative to control; format: functional, cell-based
Target sequence in this assay (P37288 whole entry, looked up): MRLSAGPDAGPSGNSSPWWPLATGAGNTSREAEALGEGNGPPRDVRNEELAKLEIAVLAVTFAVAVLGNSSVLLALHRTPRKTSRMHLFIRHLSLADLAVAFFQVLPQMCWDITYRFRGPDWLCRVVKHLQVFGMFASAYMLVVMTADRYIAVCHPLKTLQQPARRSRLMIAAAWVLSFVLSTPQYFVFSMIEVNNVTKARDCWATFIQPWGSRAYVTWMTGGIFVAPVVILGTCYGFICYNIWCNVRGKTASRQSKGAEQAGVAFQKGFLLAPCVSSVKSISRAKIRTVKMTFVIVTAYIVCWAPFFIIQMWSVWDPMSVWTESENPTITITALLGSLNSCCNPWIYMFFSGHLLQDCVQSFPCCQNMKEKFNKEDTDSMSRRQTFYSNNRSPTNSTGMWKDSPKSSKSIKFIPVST

Vasopressin V1a receptor [2] = biological target: T1, Vasopressin V1a receptor; experiment: Displacement of [3H]AVP from human V1a receptor expressed in […] cells assessed as dissociation constant by radioligand binding assay; format: cell-based, 1321N1
Outline: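 Membranes from 1321N1 cells expressing human V1a or V2 receptor incubated with [3H]AVP and increasing test compound concentrations. Nonspecific binding defined with 2 µM arginine-vasopressin for both receptors. IC50 taken from sigmoidal fit of displacement curves, then converted to Ki by Cheng-Prusoff.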
Target sequence in this assay (P37288 whole entry): as the sequence (P37288 whole entry, looked up) above

Vasopressin V1a receptor [3] = biological target: T1, Vasopressin V1a receptor; experiment: Inhibition of human V1a receptor expressed in human 1321N1 cells assessed as decrease in Arg8-vasopressin-stimulated calcium flux by fluorometric calcium assay; format: functional, cell-based
Outline: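 1321N1 cells expressing human V1a receptor stimulated with (Arg8)-vasopressin. Intracellular Ca2+ change measured. IC50 values averaged from at least three independent measurements.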
Target sequence in this assay (P37288 whole entry): as the sequence (P37288 whole entry, looked up) above

in vitro [4] = settings: NMRI, mouse, liver microsomes
in vitro [5] = settings: Wistar, rat, liver microsomes
in vitro [6] = settings: human, liver microsomes
P-glycoprotein [7] = experiment: Efflux ratio of Apparent permeability across apical to basolateral side in human Caco-2 cells expressing P-glycoprotein at 10 uM by HPLC-UV analysis
[8] = Apparent permeability across apical to basolateral side in vinblastine-treated human Caco-2 cells at 10 uM by HPLC-UV analysis
Vasopressin V1a receptor [9] = biological target: T1, Vasopressin V1a receptor; experiment: Displacement of [3H]AVP from human V1a receptor expressed in […] cells at 10 uM by radioligand binding assay relative to control; format: cell-based
Outline: (§1)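 Membranes from 1321N1 cells expressing human V1a or V2 receptor incubated with [3H]AVP and single test concentration. Nonspecific binding defined with 2 µM arginine-vasopressin.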
Target sequence in this assay (P37288 whole entry, looked up): as above

[10] = Apparent permeability across apical to basolateral side in vinblastine-treated human Caco-2 cells at 1 uM by HPLC-UV analysis; format: ADME
Outline: (§2)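 Bidirectional transport across VB-Caco-2 monolayers with test compound at 1 or 10 µM. Apparent permeability A→B reported, with PDR from the two directions.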

P-glycoprotein [11] = experiment: Efflux ratio of Apparent permeability across apical to basolateral side in vinblastine-treated human Caco-2 cells expressing P-glycoprotein at 1 uM by HPLC-UV analysis; format: ADME; outline: as §2
Vasopressin V2 receptor = Vasopressin V2 receptor (Homo sapiens, UniProt P30518); experiment: Displacement of [3H]AVP from human […] receptor expressed in […] cells at 1 uM by radioligand binding assay relative to control; format: cell-based; settings: 1321N1; outline: as §1
Chain of Vasopressin V2 receptor (P30518 whole entry): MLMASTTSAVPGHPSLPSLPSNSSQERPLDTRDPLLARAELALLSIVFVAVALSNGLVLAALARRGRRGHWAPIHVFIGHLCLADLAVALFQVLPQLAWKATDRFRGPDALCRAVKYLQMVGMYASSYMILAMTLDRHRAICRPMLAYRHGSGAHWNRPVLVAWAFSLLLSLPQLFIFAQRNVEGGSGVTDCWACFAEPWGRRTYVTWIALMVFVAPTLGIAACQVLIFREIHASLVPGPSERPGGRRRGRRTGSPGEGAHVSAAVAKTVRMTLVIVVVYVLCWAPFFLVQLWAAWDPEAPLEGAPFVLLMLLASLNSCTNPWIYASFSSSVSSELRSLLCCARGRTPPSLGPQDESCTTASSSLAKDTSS

Mus musculus = organism: Mus musculus; experiment: animal or person; settings: ip, 1 h, read-out: INH

SMILES | inhibition (Vasopressin V1a receptor [1]) | Ki (Vasopressin V1a receptor [2]) | IC50 (Vasopressin V1a receptor [3]) | microsomal CLint at 1 µM (in vitro [4]) | microsomal CLint at 1 µM (in vitro [5]) | microsomal CLint at 1 µM (in vitro [6]) | further results
Clc1ccc2c(c1)C1CC1c1nnc(C3CCN(c4ccccn4)CC3)n1-2 (stereo unspecified) | < 50% | 0.26 µM |  |  |  |  | 
c1ccc(O[C@H]2CC[C@H](c3nnc4n3-c3ccccc3CCC4)CC2)nc1 |  | 0.0023 µM | 0.02 µM | 188 µL/min/mg | 231 µL/min/mg | 8 µL/min/mg | 
Brc1ccc2c(c1)CCCc1nnc(C3CCN(c4ccccn4)CC3)n1-2 |  | 0.0007 µM | 0.013 µM | 50 µL/min/mg | 111 µL/min/mg | 8 µL/min/mg | efflux ratio at 10 µM (P-glycoprotein [7]): 0.8; Papp A→B at 10 µM [8]: 460 nm/s
CC(C)(C)OC(=O)NC1Cc2cc(Cl)ccc2-n2c(C3CCN(c4ccccn4)CC3)nnc21 (stereo unspecified) | < 50% |  |  |  |  |  | inhibition (Vasopressin V1a receptor [9]; 1321N1): 25%
Cc1cc([C@H]2CC[C@H](c3nnc4n3-c3ccc(Cl)cc3[C@@H]3C[C@H]43)CC2)no1 | < 50% | 0.57 µM |  |  |  |  | 
Cc1ccccc1N1CCN(C(=O)N2C[C@@H](C(=O)N3CCCC3)Cc3cc(Cl)ccc32)CC1 |  | 0.0006 µM | 0.0024 µM | 235 µL/min/mg | 170 µL/min/mg | 72 µL/min/mg | Papp A→B at 1 µM [10]: 100 nm/s; efflux ratio at 1 µM (P-glycoprotein [11]): 1.3
NC1Cc2cc(Cl)ccc2-n2c1nnc2C1CCN(c2ccccn2)CC1 (stereo unspecified) | < 50% |  |  |  |  |  | inhibition (Vasopressin V1a receptor [9]; 1321N1): 34%
Cc1ccc(S(=O)(=O)N2CCC(c3nnc4n3-c3ccc(Cl)cc3CC4)CC2)cc1 | < 50% |  |  |  |  |  | inhibition (Vasopressin V1a receptor [9]; 1321N1, filed as antagonist): 42%
CC(=O)N1c2cc(Cl)ccc2-n2c(C3CCN(c4ccccn4)CC3)nnc2C1(C)C | 43% | 2.4 µM |  |  |  |  | 
Cc1cc([C@H]2CC[C@H](c3nnc4n3-c3ccc(Br)cc3CCC4)CC2)no1 |  | 0.0006 µM | 0.0017 µM | 36 µL/min/mg | 76 µL/min/mg | 3 µL/min/mg | 
O=c1[nH]c2cc(Cl)ccc2n2c(C3CCN(c4ccccn4)CC3)nnc12 | 0% |  |  |  |  |  | inhibition (Vasopressin V1a receptor [9]; 1321N1): 3%
Cc1cc([C@H]2CC[C@H](c3nnc4n3-c3ccccc3CCC4)CC2)no1 |  | 0.0016 µM | 0.025 µM | 114 µL/min/mg | 125 µL/min/mg | 0.4 µL/min/mg | 
Brc1ccc2c(c1)CCCc1nnc([C@H]3CC[C@H](Oc4ccccn4)CC3)n1-2 |  | 0.0006 µM | 0.0013 µM | 90 µL/min/mg | 110 µL/min/mg | 9 µL/min/mg | efflux ratio at 10 µM (P-glycoprotein [7]): 0.9; Papp A→B at 10 µM [8]: 290 nm/s
Clc1ccc2c(c1)CCCc1nnc(C3CCN(c4ccccn4)CC3)n1-2 |  | 0.0014 µM | 0.0032 µM | 116 µL/min/mg | 196 µL/min/mg | 19 µL/min/mg | Papp A→B at 1 µM [10]: 370 nm/s; efflux ratio at 1 µM (P-glycoprotein [11]): 1.1
Cc1cc([C@H]2CC[C@H](c3nnc4n3-c3ccc(Cl)cc3[C@H]3C[C@@H]43)CC2)no1 |  | 0.055 µM | 0.635 µM |  |  |  | 
O=C(C1CCN(c2ccccn2)CC1)N1CCNc2cc(Cl)ccc21 |  | 0.0014 µM | 0.26 µM | 132 µL/min/mg | 404 µL/min/mg | 80 µL/min/mg | efflux ratio at 10 µM (P-glycoprotein [7]): 0.7; Papp A→B at 10 µM [8]: 480 nm/s
Clc1ccc2c(c1)nc1[nH]nc(C3CCN(c4ccccn4)CC3)n12 | 11% | 5.2 µM |  |  |  |  | 
c1ccc(N2CCC(c3nnc4n3-c3ccccc3CCC4)CC2)nc1 |  | 0.015 µM | 0.117 µM | 163 µL/min/mg | 130 µL/min/mg | 12 µL/min/mg | 
O=S(=O)(c1ccc(F)cc1)N1CCC(c2nnc3n2-c2ccc(Cl)cc2CC3)CC1 | < 50% |  |  |  |  |  | inhibition (Vasopressin V1a receptor [9]; 1321N1): 36%

SMILES | inhibition (Vasopressin V1a receptor [1]) | Ki (Vasopressin V1a receptor [2]) | IC50 (Vasopressin V1a receptor [3]) | microsomal CLint at 1 µM (in vitro [4]) | microsomal CLint at 1 µM (in vitro [5]) | microsomal CLint at 1 µM (in vitro [6]) | further results
Clc1ccc2c(c1)CCc1nnc(C3CCN(c4ccccn4)CC3)n1-2 |  | 0.071 µM | 1.4 µM | 36 µL/min/mg | 32 µL/min/mg | 0.3 µL/min/mg | efflux ratio at 10 µM (P-glycoprotein [7]): 0.8; Papp A→B at 10 µM [8]: 510 nm/s
CC1(C)Nc2cc(Cl)ccc2-n2c(C3CCN(c4ccccn4)CC3)nnc21 | 28% | 0.8 µM |  |  |  |  | 
Clc1ccc2c(c1)CCc1nnc(C3CCNCC3)n1-2 | < 50% |  |  |  |  |  | inhibition (Vasopressin V1a receptor [9]; 1321N1): 14%
O=S(=O)(c1ccccn1)N1CCC(c2nnc3n2-c2ccc(Cl)cc2CC3)CC1 | < 50% |  |  |  |  |  | inhibition (Vasopressin V1a receptor [9]; 1321N1): 19%
CC(C)(C)OC(=O)N1CCC(c2nnc3n2-c2ccc(Cl)cc2CC3)CC1 | < 50% |  |  |  |  |  | inhibition (Vasopressin V1a receptor [9]; 1321N1): 37%
Cc1cc([C@H]2CC[C@H](c3nnc4n3-c3ccc(Cl)cc3C3CC43)CC2)no1 (mixture of isomers) |  | 0.1 µM | 0.5 µM | 3 µL/min/mg | 1 µL/min/mg | 0.3 µL/min/mg | 
Clc1ccc2c(c1)C1CC1c1nnc([C@H]3CC[C@@H](Oc4ccccn4)CC3)n1-2 (stereo partly specified) | < 50% | 0.18 µM |  |  |  |  | 
Clc1ccc2c(c1)CCc1nnc(C3CCCCC3)n1-2 | < 50% |  |  |  |  |  | inhibition (Vasopressin V1a receptor [9]; 1321N1): 35%
CCc1ccc2c(c1)CCCc1nnc(C3CCN(c4ccccn4)CC3)n1-2 |  | 0.015 µM | 0.252 µM | 170 µL/min/mg | 163 µL/min/mg | 31 µL/min/mg | 
Clc1ccc2c(c1)CCc1nnc([C@H]3CC[C@H](Oc4ccccn4)CC3)n1-2 |  | 0.009 µM | 0.07 µM | 15 µL/min/mg | 12 µL/min/mg | 3 µL/min/mg | inhibition (Vasopressin V2 receptor): 13%; inhibition in vivo at 10 mg/kg (Mus musculus): 66%
Clc1ccc2nc3[nH]nc(C4CCN(c5ccccn5)CC4)n3c2c1 | 8% |  |  |  |  |  | inhibition (Vasopressin V1a receptor [9]; 1321N1): 27%
COc1nc2cc(Cl)ccc2n2c(C3CCN(c4ccccn4)CC3)nnc12 | 40% | 0.7 µM |  | 115 µL/min/mg | 39 µL/min/mg | 8 µL/min/mg | Papp A→B at 1 µM [10]: 280 nm/s; efflux ratio at 1 µM (P-glycoprotein [11]): 0.8
Cc1nnc2n1-c1ccc(Cl)cc1CC2 | < 50% |  |  |  |  |  | inhibition (Vasopressin V1a receptor [9]; 1321N1): 9%
O=S(=O)(c1ccc2c(c1)CCO2)N1CCC(c2nnc3n2-c2ccc(Cl)cc2CC3)CC1 | < 50% |  |  |  |  |  | inhibition (Vasopressin V1a receptor [9]; 1321N1, filed as antagonist): 43%
C#Cc1ccc2c(c1)CCCc1nnc(C3CCN(c4ccccn4)CC3)n1-2 |  | 0.00045 µM | 0.0027 µM | 115 µL/min/mg | 121 µL/min/mg | 27 µL/min/mg | 
COC(=O)C12CC1c1cc(Cl)ccc1-n1c2nnc1[C@H]1CC[C@H](Oc2ccccn2)CC1 (stereo partly specified) | < 50% | 0.4 µM |  |  |  |  | 
Cc1cc([C@H]2CC[C@H](c3nnc4n3-c3ccc(Cl)cc3CCC4)CC2)no1 |  | 0.0007 µM | 0.0022 µM | 38 µL/min/mg | 83 µL/min/mg | 1 µL/min/mg | 
COC(=O)CC1Cc2cc(Cl)ccc2-n2c1nnc2[C@H]1CC[C@H](Oc2ccccn2)CC1 (stereo partly specified) |  | 0.028 µM | 0.22 µM | 373 µL/min/mg | 72 µL/min/mg | 81 µL/min/mg | 
